The text below walks through data of ChEMBL document CHEMBL4190281, “Azacyclo-indoles and Phenolics from the Flowers of Juglans regia” (J Nat Prod, 2017).

The IC50 is the point on the concentration scale where inhibition reaches its midpoint. Low values mean greater potency in that assay, high ones weaker potency in that assay.

Molecules are shown by their SMILES.

In one data set the test system is HCT-116. In words: Growth inhibition of human HCT116 cells after 96 hrs by MTT assay. The format is functional, cell-based. The conditions noted are these: HCT-116, 96 h. The essentials:
(§1)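 Cancer cell lines exposed continuously to each sample for 96 h; growth read by MTT assay. IC50, the concentration inhibiting cell growth by 50%, taken as the mean of three replicates. Taxol and NK109 served as positive controls.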

Another data set concerns A2780. Description: Growth inhibition of human A2780 cells after 96 hrs by MTT assay. Format: functional, cell-based. The conditions noted are these: A2780, 96 h. In a few lines:
as §1
Background: Formazan colour is commonly taken as a measure of viable cells.

Another data set concerns HepG2. In words: Growth inhibition of human HepG2 cells after 96 hrs by MTT assay. The format is functional, cell-based. Conditions: HepG2, 96 h.
The test system of a further data set is BGC-823. In words: Growth inhibition of human BGC823 cells after 96 hrs by MTT assay. The format is functional, cell-based. The conditions noted are these: BGC-823, 96 h. The essentials:
as §1

For the next data set, the system named is NCI-H1650. In words: Growth inhibition of human NCI-H1650 cells after 96 hrs by MTT assay. The format is functional, cell-based. Conditions: NCI-H1650, 96 h. The essentials:
as §1

The nature of data set [1]: Cytotoxicity against rat IEC-6 cells assessed as survival rate at 10 uM after 48 hrs by MTT assay relative to control. Format: cell-based. The conditions noted are these: read-out: Survival. In a few lines: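 MTT read-out of viability in normal IEC-6 intestinal cells co-incubated with compound at 10 μM; readings at 0, 24 and 48 h of coculture (n = 5); survival expressed against a blank control group.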

For the molecule `Nc1ncnc2c1ncn2[C@@H]1CCC(=O)c2c(O)ccc(O)c21`, the IC50 in the data set on HCT-116, in the data set with A2780, in the data set with HepG2, in the data set with BGC-823 and in the data set on NCI-H1650 was greater than 10 µM each time.
With `NC(=O)C1CCC(=O)c2cccc(O)c2N1` (racemic), the IC50 in the data set on HCT-116, with A2780, in the data set with HepG2, with BGC-823 and in the data set with NCI-H1650 was greater than 10 µM each time.
Regarding `O=C1CC[C@@H](c2c[nH]c3ccccc23)c2c(O)ccc(O)c21`, the concentration for half-maximal inhibition (IC50) in the data set with HCT-116, in the data set on A2780, in the data set with HepG2, with BGC-823 and with NCI-H1650 was greater than 10 µM each time.
With `NC(=O)[C@H]1CCC(=O)c2cccc(O)c2N1`, the IC50 with HCT-116, in the data set on A2780, in the data set with HepG2, in the data set with BGC-823 and in the data set with NCI-H1650 was greater than 10 µM each time.
Consider `Nc1ncnc2c1ncn2C1CCC(=O)c2cccc(O)c21` (racemic), for which the 50% inhibitory concentration (IC50) in the data set on HCT-116, in the data set on A2780, in the data set with HepG2, in the data set with BGC-823 and in the data set with NCI-H1650 was greater than 10 µM in each case.
Turning to `Nc1ncnc2c1ncn2[C@@H]1CCC(=O)c2cccc(O)c21`, the IC50 in the data set with HCT-116, in the data set on A2780, in the data set on HepG2, in the data set with BGC-823 and in the data set with NCI-H1650 was greater than 10 µM each time.
For the molecule `O=C1CCC(c2c[nH]c3ccccc23)c2c(O)ccc(O)c21` (racemic), the 50% inhibitory concentration (IC50) in the data set with HCT-116, in the data set on A2780, with HepG2, in the data set on BGC-823 and with NCI-H1650 was greater than 10 µM each time.
Turning to `Nc1ncnc2c1ncn2[C@H]1CCC(=O)c2cccc(O)c21`, the 50% inhibitory concentration (IC50) in the data set on HCT-116, with A2780, in the data set on HepG2, with BGC-823 and in the data set with NCI-H1650 was greater than 10 µM in each case.
As for `Nc1ncnc2c1ncn2C1CCC(=O)c2c(O)ccc(O)c21` (racemic), the 50% inhibitory concentration (IC50) with HCT-116, with A2780, in the data set on HepG2, in the data set with BGC-823 and in the data set on NCI-H1650 was greater than 10 µM in each case.
As for `O=C1CC[C@H](c2c[nH]c3ccccc23)c2c(O)ccc(O)c21`, the IC50 in the data set on HCT-116, in the data set with A2780, with HepG2, with BGC-823 and in the data set on NCI-H1650 was greater than 10 µM in each case.
On to `O=C1CCC2c3c([nH]c4ccccc34)CCN12` (racemic), for which the IC50 in the data set with HCT-116, with A2780, in the data set on HepG2, with BGC-823 and in the data set on NCI-H1650 was greater than 10 µM in each case.
For `CC(=O)O[C@H]1C(=O)[C@@]2(C)[C@H]([C@H](OC(=O)c3ccccc3)[C@]3(O)C[C@H](OC(=O)[C@H](O)[C@@H](NC(=O)c4ccccc4)c4ccccc4)C(C)=C1C3(C)C)[C@]1(OC(C)=O)CO[C@@H]1C[C@@H]2O` [PACLITAXEL], the concentration for half-maximal inhibition (IC50) in the data set with HCT-116 is 0.0002 µM; in the data set on A2780, 0.0204 µM; in the data set on BGC-823, 0.0006 µM; in the data set with NCI-H1650 it was greater than 1 µM.
Turning to `COc1ccc2c(c[n+](C)c3c4cc5c(cc4ccc23)OCO5)c1O`, the IC50 turned out to be 3.94 µM in the data set with HCT-116; 0.9 µM in the data set with A2780; 1.19 µM in the data set on HepG2; 1.84 µM in the data set with BGC-823; 1.75 µM with NCI-H1650.
For `NC(=O)[C@@H]1CCC(=O)c2cccc(O)c2N1` the same measures were greater than 10 µM, greater than 10 µM, greater than 10 µM, greater than 10 µM and greater than 10 µM.
In the case of `O=C1CC[C@H]2c3c([nH]c4ccccc34)CCN12`, the half-inhibitory concentration (IC50) with HCT-116, in the data set on A2780, with HepG2, in the data set on BGC-823 and with NCI-H1650 was greater than 10 µM each time.
Turning to `O=Cc1ccc2n1CCc1c([nH]c3ccccc13)C2`, the half-inhibitory concentration (IC50) with HCT-116 turned out to be 2.87 µM; with A2780 it was 0.96 µM; in the data set with HepG2, 1.87 µM; with BGC-823, 2.28 µM; with NCI-H1650, 2.86 µM. Besides, in data set [1], the viability at 48 h, 10 µM was 79.6%.
For the molecule `O=C1CC[C@@H]2c3c([nH]c4ccccc34)CCN12`, the half-maximal inhibitory concentration (IC50) with HCT-116, in the data set with A2780, with HepG2, in the data set on BGC-823 and in the data set on NCI-H1650 was greater than 10 µM throughout.
Regarding `CCOCc1ccc(C=O)n1CCc1ccc(O)cc1`, the half-inhibitory concentration (IC50) in the data set with HCT-116, in the data set on A2780, in the data set on HepG2, in the data set on BGC-823 and in the data set with NCI-H1650 was greater than 10 µM in each case.
`Nc1ncnc2c1ncn2[C@H]1CCC(=O)c2c(O)ccc(O)c21`: the concentration for half-maximal inhibition (IC50) in the data set with HCT-116, with A2780, with HepG2, in the data set on BGC-823 and with NCI-H1650 was greater than 10 µM each time.
